ChEMBL document CHEMBL5034012, “Procainamide-SAHA Fused Inhibitors of hHDAC6 Tackle Multidrug-Resistant Malaria Parasites” (J Med Chem, 2021)
Active and inactive are the calls of the source. No cut-off for these calls is given here.

Assays:
Plasmodium falciparum [1] = experiment: Antiplasmodial activity against asynchronous asexual culture of Plasmodium falciparum NF54 assessed as parasite growth inhibition; type: functional, organism-based
How it was run: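 Asynchronous asexual NF54 cultures exposed to 7-point, 2-step serial dilutions starting at 500nM. DHA served as positive control, DMSO as negative. IC50 interpolated from three independent experiments run in triplicate.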

HepG2 = experiment: cells; type: functional, cell-based; details: Homo sapiens, HepG2, 72 h
HL-60 [2] = experiment: Cytotoxicity against human HL-60 cells assessed as inhibition of cell proliferation at 10 uM measured after 72 hrs by ATPlite assay; type: functional
How it was run: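 Cells exposed to compound for 72h; viability read by ATPlite. DMSO control. Technical triplicates, at least two biological replicates. IC50 interpolated from the curves.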

Histone deacetylase = experiment: Inhibition of human HDAC using human HeLa cell nuclear extract measured after 60 mins by fluorescence assay; type: tissue-based
HL-60 [3] = experiment: cells; type: functional, cell-based; details: Homo sapiens, HL-60, 72 h
Plasmodium falciparum [4] = experiment: Antiplasmodial activity against Cambodian multidrug-resistant Plasmodium falciparum isolate incubated for 96 hrs measured by SYBR Green 1 assay; type: functional, organism-based
How it was run: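 Cambodian isolates chosen by multidrug-resistance pattern, 10 per resistance type. Ring-synchronized cultures at 2% hematocrit and 1% starting parasitemia; 11-point 2-step dilutions from 500nM; 96h incubation, then SYBR-green I read-out. Mefloquine and monodesethylamodiaquine served as positive controls. Triplicate wells, one biological replicate per isolate.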

Plasmodium falciparum [5] = experiment: Antiplasmodial activity against synchronized ring stage Plasmodium falciparum 3D7 assessed as parasite reduction rate in lag phase by measuring time required to achieve maximum speed of action at 10 times IC50 concentration; type: functional
How it was run: (§1)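 3D7 culture of mostly rings exposed to drug for 6, 24, 48, 72 or 96h. Then washed, serially diluted 1/3 in fresh RBC and grown 3 weeks. Growth read by SYBR-green I. Number of wells with growth used to back-calculate viable parasites at each time point and derive growth parameters. One experiment, run in duplicate.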

Plasmodium falciparum [6] = experiment: Antiplasmodial activity against synchronized ring stage Plasmodium falciparum 3D7 assessed as parasite reduction over one cycle upto 48 hrs at 10 times IC50 concentration; type: functional; details: time hrs <=48; how it was run: as §1
Plasmodium falciparum [7] = experiment: Antiplasmodial activity against Plasmodium falciparum 3D7 assessed as time to kill initial parasite load at 10 times IC50 concentration; type: functional
How it was run: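 Parasite reduction rate assay on 3D7 cultures containing mostly rings, with DHA and pyrimethamine as references. Exposure windows of 6, 24, 48, 72 and 96h; cells then washed, serially diluted 1/3 in fresh RBC and grown 3 weeks before SYBR-green I read-out. Number of wells with growth gives viable parasites per time point, per Sanz et al. One experiment in duplicate.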

[8] = target: Histone deacetylase (Homo sapiens) (UniProt Q13547+O15379+Q9UBN7+Q92769+Q9UQL6+Q8WUI4+Q9BY41+Q96DB2+P56524+Q9UKV0+Q969S8); experiment: Inhibition of human HDAC using human HeLa cell nuclear extract 1 uM by fluorescence assay
How it was run: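 HeLa nuclear extract (3x10⁻³mg) incubated with compound and 43 µM Tosyl-Gly-Pro-Lys(Ac)-AMC. Buffer: 25mM Tris-HCl pH 8, 140mM NaCl, 3mM KCl, 1mM MgCl₂. Run 45 min at 37°C, then trypsin (1mg/mL) 15min at RT, then ethanol. AMC fluorescence read at ex 380/em 460nm. Background subtracted; data normalized to DMSO. Duplicates in ≥2 independent experiments.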

Plasmodium falciparum [9] = experiment: Antiplasmodial activity against Plasmodium falciparum stage IIb-III gametocytes assessed as abnormal morphology by measuring rounded/swollen at highest concentration measured after 72 hrs using Geimsa staining based assay; type: functional
How it was run: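 Day-4 stage IIb-III gametocytes (asexuals removed by N-acetyl glucosamine), about 1% gametocytemia at 2% hematocrit, treated 72h at 10, 5, 1 or 0.5 µM against 0.1% DMSO. Then washed and recultured with daily medium changes. Morphology and parasitemia scored daily on Giemsa-stained thin smears.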

Plasmodium falciparum [10] = experiment: Antiplasmodial activity against Plasmodium falciparum NF54 late stage IV-V gametocytes assessed as reduction in number of exflagellation centers in at 1 uM treated for 72 hrs; type: functional, organism-based
How it was run: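 Synchronous gametocytes induced; asexual forms removed with N-acetyl glucosamine for 5 days. Day-9 stage IV-V gametocytes, about 1% gametocytemia at 2% hematocrit, treated 72h at 10, 5, 1 or 0.5 µM against 0.1% DMSO. Then washed and recultured with daily medium changes. […], pelleted cells mixed 1:1 with human serum. Exflagellation centers counted over ≥10 fields at 40× within one hour. Two independent experiments; one-way ANOVA.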

| IC50 (HepG2) | IC50 (Histone deacetylase) | IC50 (HL-60 [3]) | SMILES | IC50 (Plasmodium falciparum [1]) | other results |
| --- | --- | --- | --- | --- | --- |
| 26 µM | 0.23 µM | – | O=C(CCCCCCC(=O)Nc1ccc(C(=O)NCCN2CCOCC2)cc1)NO | 341 nM | inhibition at 10 µM (HL-60 [2]): 40% |
| 8.2 µM | 0.16 µM | 34000 nM | CCN(CC)CCCNC(=O)c1ccc(NC(=O)CCCCCCC(=O)NO)cc1 | 64 nM | – |
| 150 µM | – | 2500 nM | CC(C)(C)OC(=O)N1CCC(NC(=O)c2ccc(NC(=O)CCCCCCC(=O)NO)cc2)CC1 | 467 nM | – |
| 2.4 µM | 0.21 µM | 2700 nM | CCN(CC)c1ccc(NC(=O)CCCCCCC(=O)NO)cc1 | 239 nM | – |
| > 100 µM | – | > 10000 nM | CCC(CC)CCNC(=O)c1ccc(NC(=O)CCCCCCC(=O)NO)cc1 | > 500 nM | – |

More lines, now with the values behind:

| SMILES | IC50 (HepG2) | IC50 (Histone deacetylase) | IC50 (HL-60 [3]) | IC50 (Plasmodium falciparum [1]) | other results |
| --- | --- | --- | --- | --- | --- |
| CCNCc1cc(Nc2ccnc3cc(Cl)ccc23)ccc1O [DESETHYL AMODIAQUINE] | – | – | – | – | IC50 (Plasmodium falciparum [4]): 89 nM |
| CCc1nc(N)nc(N)c1-c1ccc(Cl)cc1 [PYRIMETHAMINE] | – | – | – | – | Time (Plasmodium falciparum [5]): 24 h; log(activity) (Plasmodium falciparum [6]): 3.57; LT99.9 (Plasmodium falciparum [7]): 44.1 h |
| CCN(CC)CCNC(=O)c1ccc(NC(=O)CCCCC(=O)NO)cc1 | – | – | – | 410 nM | inhibition [8]: 60% |
| C[C@H]1[C@@H](O)O[C@@H]2O[C@@]3(C)CC[C@H]4[C@H](C)CC[C@@H]1[C@@]24OO3 [ARTENIMOL] | – | – | – | 3 nM | Time (Plasmodium falciparum [5]): 0 h; log(activity) (Plasmodium falciparum [6]): 5.12; LT99.9 (Plasmodium falciparum [7]): 21.2 h |
| O=C(CCCCCCC(=O)Nc1ccccc1)NO [VORINOSTAT] | – | – | – | – | Activity (Plasmodium falciparum [9]): <=90%; Activity (Plasmodium falciparum [10]): inactive |
